ChEMBL document CHEMBL3407339, “A novel series of thiazolyl-pyrazoline derivatives: synthesis and evaluation of antifungal activity, cytotoxicity and genotoxicity” (Eur J Med Chem, 2015)
Values after ≈ are worked out from the molar mass of the structure shown.

What was measured:
Salmonella typhimurium [1] = experiment: Mutagenicity in Salmonella typhimurium TA100 at 1.25 mg/ml after 48 hrs by AMES MPF assay in absence of Sprague-Dawley rat liver microsomal S9 fraction relative to baseline; type: toxicity, organism-based; details: salmonella enterica subsp. enterica serovar typhimurium
In short: (§1)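 Ames MPF fluctuation test with TA98/TA100. Overnight cultures (37 °C, 14–16 h) mixed with exposure medium; ±Aroclor-1254-induced rat liver S9 (final 4.5% v/v). Compounds in DMSO, 0.156–5 mg/mL. 90 min exposure at 37 °C, then indicator medium; 48 wells per concentration, 48 h at 37 °C, in triplicate. Yellow wells counted; fold induction over baseline (mean + 1 SD of zero-dose control).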

Fusarium solani = experiment: Antifungal activity against Fusarium solani NRRL 13414 after 72 hrs by broth microdilution assay; type: functional; details: NRRL 13414, 72 h
In short: (§2)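 Compounds dissolved in DMSO, diluted in sterile distilled water from 4 to 0.0039 mg/mL. Molds grown on PDA at 25 °C for 5 days, suspended in double-strength PDB at 10⁵ spores/mL. Incubated at 25 °C for 72 h; mycelial growth read under stereo microscope. MIC = lowest concentration inhibiting visible growth. Ketoconazole reference.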

Aspergillus parasiticus = experiment: Antifungal activity against Aspergillus parasiticus NRRL 465 after 72 hrs by broth microdilution assay; type: functional; details: NRRL 465, 72 h; in short: as §2
Salmonella typhimurium [2] = experiment: Mutagenicity in Salmonella typhimurium TA98 at 5 mg/ml after 48 hrs by AMES MPF assay in absence of Sprague-Dawley rat liver microsomal S9 fraction relative to baseline; type: toxicity, organism-based; details: salmonella enterica subsp. enterica serovar typhimurium; in short: as §1
[3] = Cytotoxicity against mouse NIH/3T3 cells after 24 hrs by XTT assay; type: cell-based; details: NIH3T3, 24 h
In short: (§3)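 A549 cells in RPMI and NIH/3T3 cells in DMEM, each with fetal calf serum, antibiotics and 7.5% NaHCO₃, at 37 °C, 5% CO₂. Seeded at 20,000 cells/well, 24 h, then compounds added in medium at 500–3.9 doses (final DMSO <0.1%) for 24 h. XTT read after 3 h at 480 nm (ref 680 nm). IC₅₀ by non-linear regression; triplicates; cisplatin control.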

Candida albicans = experiment: Antifungal activity against Candida albicans ATCC 90028 after 48 hrs by broth microdilution assay; type: functional; details: ATCC 90028, 48 h
In short: (§4)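 Broth microdilution of DMSO stocks serially diluted in sterile water (4 to 0.0039 mg/mL). Yeasts grown on SDA at 37 °C for 24 h, suspended in double-strength PDB at 10⁵ spores/mL. Incubated at 37 °C for 48 h, then sprayed with 0.5% aqueous TTC. MIC = lowest concentration inhibiting visible growth. Ketoconazole reference.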

Salmonella typhimurium [4] = experiment: Mutagenicity in Salmonella typhimurium TA98 at 0.156 mg/ml after 48 hrs by AMES MPF assay in presence of Sprague-Dawley rat liver microsomal S9 fraction relative to baseline; type: toxicity, organism-based; details: salmonella enterica subsp. enterica serovar typhimurium; in short: as §1
Pichia kudriavzevii = experiment: Antifungal activity against Candida krusei NRLL Y 7179 after 48 hrs by broth microdilution assay; type: functional; details: NRLL Y 7179, 48 h; in short: as §4
Salmonella typhimurium [5] = experiment: Mutagenicity in Salmonella typhimurium TA100 at 5 mg/ml after 48 hrs by AMES MPF assay in presence of Sprague-Dawley rat liver microsomal S9 fraction relative to baseline; type: toxicity, organism-based; details: salmonella enterica subsp. enterica serovar typhimurium; in short: as §1
Salmonella typhimurium [6] = experiment: Mutagenicity in Salmonella typhimurium TA98 at 2.5 mg/ml after 48 hrs by AMES MPF assay in presence of Sprague-Dawley rat liver microsomal S9 fraction relative to baseline; type: toxicity, organism-based; details: salmonella enterica subsp. enterica serovar typhimurium; in short: as §1
Salmonella typhimurium [7] = experiment: Mutagenicity in Salmonella typhimurium TA98 at 1.25 mg/ml after 48 hrs by AMES MPF assay in absence of Sprague-Dawley rat liver microsomal S9 fraction relative to baseline; type: toxicity, organism-based; details: salmonella enterica subsp. enterica serovar typhimurium; in short: as §1
Salmonella typhimurium [8] = experiment: Mutagenicity in Salmonella typhimurium TA98 at 2.5 mg/ml after 48 hrs by AMES MPF assay in absence of Sprague-Dawley rat liver microsomal S9 fraction relative to baseline; type: toxicity, organism-based; details: salmonella enterica subsp. enterica serovar typhimurium; in short: as §1
Aspergillus niger = experiment: Antifungal activity against Aspergillus niger ATCC 1094 after 72 hrs by broth microdilution assay; type: functional; details: ATCC 1094, 72 h; in short: as §2
Salmonella typhimurium [9] = experiment: Mutagenicity in Salmonella typhimurium TA100 at 0.625 mg/ml after 48 hrs by AMES MPF assay in presence of Sprague-Dawley rat liver microsomal S9 fraction relative to baseline; type: toxicity, organism-based; details: salmonella enterica subsp. enterica serovar typhimurium; in short: as §1
Candida tropicalis = experiment: Antifungal activity against Candida tropicalis NRLL Y 12968 after 48 hrs by broth microdilution assay; type: functional; details: NRLL Y 12968, 48 h; in short: as §4
Nakaseomyces glabratus = experiment: Antifungal activity against Candida glabrata clinical isolate after 48 hrs by broth microdilution assay; type: functional; in short: as §4
Salmonella typhimurium [10] = experiment: Mutagenicity in Salmonella typhimurium TA98 at 0.3125 mg/ml after 48 hrs by AMES MPF assay in presence of Sprague-Dawley rat liver microsomal S9 fraction relative to baseline; type: toxicity, organism-based; details: salmonella enterica subsp. enterica serovar typhimurium; in short: as §1
Salmonella typhimurium [11] = experiment: Mutagenicity in Salmonella typhimurium TA98 at 0.156 mg/ml after 48 hrs by AMES MPF assay in absence of Sprague-Dawley rat liver microsomal S9 fraction relative to baseline; type: toxicity, organism-based; details: salmonella enterica subsp. enterica serovar typhimurium; in short: as §1
Salmonella typhimurium [12] = experiment: Mutagenicity in Salmonella typhimurium TA98 at 1.25 mg/ml after 48 hrs by AMES MPF assay in presence of Sprague-Dawley rat liver microsomal S9 fraction relative to baseline; type: toxicity, organism-based; details: salmonella enterica subsp. enterica serovar typhimurium; in short: as §1
Salmonella typhimurium [13] = experiment: Mutagenicity in Salmonella typhimurium TA100 at 0.3125 mg/ml after 48 hrs by AMES MPF assay in absence of Sprague-Dawley rat liver microsomal S9 fraction relative to baseline; type: toxicity, organism-based; details: salmonella enterica subsp. enterica serovar typhimurium; in short: as §1
Salmonella typhimurium [14] = experiment: Mutagenicity in Salmonella typhimurium TA100 at 0.156 mg/ml after 48 hrs by AMES MPF assay in presence of Sprague-Dawley rat liver microsomal S9 fraction relative to baseline; type: toxicity, organism-based; details: salmonella enterica subsp. enterica serovar typhimurium; in short: as §1
Salmonella typhimurium [15] = experiment: Mutagenicity in Salmonella typhimurium TA98 at 0.625 mg/ml after 48 hrs by AMES MPF assay in presence of Sprague-Dawley rat liver microsomal S9 fraction relative to baseline; type: toxicity, organism-based; details: salmonella enterica subsp. enterica serovar typhimurium; in short: as §1
Salmonella typhimurium [16] = experiment: Mutagenicity in Salmonella typhimurium TA100 at 0.156 mg/ml after 48 hrs by AMES MPF assay in absence of Sprague-Dawley rat liver microsomal S9 fraction relative to baseline; type: toxicity, organism-based; details: salmonella enterica subsp. enterica serovar typhimurium; in short: as §1
Candida parapsilosis = experiment: Antifungal activity against Candida parapsilosis NRLL Y 12696 after 48 hrs by broth microdilution assay; type: functional; details: Lodderomyces parapsilosis, NRLL Y 12696, 48 h; in short: as §4
Salmonella typhimurium [17] = experiment: Mutagenicity in Salmonella typhimurium TA100 at 2.5 mg/ml after 48 hrs by AMES MPF assay in presence of Sprague-Dawley rat liver microsomal S9 fraction relative to baseline; type: toxicity, organism-based; details: salmonella enterica subsp. enterica serovar typhimurium; in short: as §1
Salmonella typhimurium [18] = experiment: Mutagenicity in Salmonella typhimurium TA98 at 0.3125 mg/ml after 48 hrs by AMES MPF assay in absence of Sprague-Dawley rat liver microsomal S9 fraction relative to baseline; type: toxicity, organism-based; details: salmonella enterica subsp. enterica serovar typhimurium; in short: as §1
Salmonella typhimurium [19] = experiment: Mutagenicity in Salmonella typhimurium TA98 at 5 mg/ml after 48 hrs by AMES MPF assay in presence of Sprague-Dawley rat liver microsomal S9 fraction relative to baseline; type: toxicity, organism-based; details: salmonella enterica subsp. enterica serovar typhimurium; in short: as §1
Salmonella typhimurium [20] = experiment: Mutagenicity in Salmonella typhimurium TA100 at 1.25 mg/ml after 48 hrs by AMES MPF assay in presence of Sprague-Dawley rat liver microsomal S9 fraction relative to baseline; type: toxicity, organism-based; details: salmonella enterica subsp. enterica serovar typhimurium; in short: as §1
[Candida] zeylanoides = Antifungal activity against Candida zeylanoides NRLL Y 1774 after 48 hrs by broth microdilution assay; type: functional; details: Dujonia zeylanoides, NRLL Y 1774, 48 h; in short: as §4
Salmonella typhimurium [21] = experiment: Mutagenicity in Salmonella typhimurium TA98 at 0.625 mg/ml after 48 hrs by AMES MPF assay in absence of Sprague-Dawley rat liver microsomal S9 fraction relative to baseline; type: toxicity, organism-based; details: salmonella enterica subsp. enterica serovar typhimurium; in short: as §1
Salmonella typhimurium [22] = experiment: Mutagenicity in Salmonella typhimurium TA100 at 2.5 mg/ml after 48 hrs by AMES MPF assay in absence of Sprague-Dawley rat liver microsomal S9 fraction relative to baseline; type: toxicity, organism-based; details: salmonella enterica subsp. enterica serovar typhimurium; in short: as §1
Salmonella typhimurium [23] = experiment: Mutagenicity in Salmonella typhimurium TA100 at 5 mg/ml after 48 hrs by AMES MPF assay in absence of Sprague-Dawley rat liver microsomal S9 fraction relative to baseline; type: toxicity, organism-based; details: salmonella enterica subsp. enterica serovar typhimurium; in short: as §1
Salmonella typhimurium [24] = experiment: Mutagenicity in Salmonella typhimurium TA100 at 0.625 mg/ml after 48 hrs by AMES MPF assay in absence of Sprague-Dawley rat liver microsomal S9 fraction relative to baseline; type: toxicity, organism-based; details: salmonella enterica subsp. enterica serovar typhimurium; in short: as §1
Aspergillus flavus = experiment: Antifungal activity against Aspergillus flavus NRRL 980 after 72 hrs by broth microdilution assay; type: functional; details: NRRL 980, 72 h; in short: as §2
A549 = experiment: Antiproliferative activity against human A549 cells after 24 hrs by XTT assay; type: functional, cell-based; details: A549, 24 h; in short: as §3
Salmonella typhimurium [25] = experiment: Mutagenicity in Salmonella typhimurium TA100 at 0.3125 mg/ml after 48 hrs by AMES MPF assay in presence of Sprague-Dawley rat liver microsomal S9 fraction relative to baseline; type: toxicity, organism-based; details: salmonella enterica subsp. enterica serovar typhimurium; in short: as §1

## Fc1ccc(C2CC(c3ccc(Cl)s3)=NN2c2nc(-c3ccc(C(F)(F)F)cc3)cs2)cc1 (stereo unspecified)
Salmonella typhimurium [1]
  fold change (FC): 3
Fusarium solani
  MIC: 250 µg/mL (≈ 492 µM)
Aspergillus parasiticus
  MIC: 250 µg/mL (≈ 492 µM)
Salmonella typhimurium [2]
  fold change (FC): 0.67
[3]
  IC50: > 500 µg/mL
Candida albicans
  MIC: 500 µg/mL (≈ 984 µM)
Salmonella typhimurium [4]
  fold change (FC): 0.87
Pichia kudriavzevii
  MIC: 1000 µg/mL (≈ 1970 µM)
Salmonella typhimurium [5]
  fold change (FC): 2.31
Salmonella typhimurium [6]
  fold change (FC): 0.33
Salmonella typhimurium [7]
  fold change (FC): 0.67
Salmonella typhimurium [8]
  fold change (FC): 0
Aspergillus niger
  MIC: 250 µg/mL (≈ 492 µM)
Salmonella typhimurium [9]
  fold change (FC): 2.54
Candida tropicalis
  MIC: 500 µg/mL (≈ 984 µM)
Nakaseomyces glabratus
  MIC: 125 µg/mL (≈ 246 µM)
Salmonella typhimurium [10]
  fold change (FC): 0.55
Salmonella typhimurium [11]
  fold change (FC): 0
Salmonella typhimurium [12]
  fold change (FC): 0.22
Salmonella typhimurium [13]
  fold change (FC): 1
Salmonella typhimurium [14]
  fold change (FC): 2.08
Salmonella typhimurium [15]
  fold change (FC): 1.09
Salmonella typhimurium [16]
  fold change (FC): 0.67
Candida parapsilosis
  MIC: 500 µg/mL (≈ 984 µM)
Salmonella typhimurium [17]
  fold change (FC): 2.31
Salmonella typhimurium [18]
  fold change (FC): 0.33
Salmonella typhimurium [19]
  fold change (FC): 0.98
Salmonella typhimurium [20]
  fold change (FC): 2.77
[Candida] zeylanoides
  MIC: 500 µg/mL (≈ 984 µM)
Salmonella typhimurium [21]
  fold change (FC): 0.67
Salmonella typhimurium [22]
  fold change (FC): 1.33
Salmonella typhimurium [23]
  fold change (FC): 2.67
Salmonella typhimurium [24]
  fold change (FC): 1.33
Aspergillus flavus
  MIC: 125 µg/mL (≈ 246 µM)
A549
  IC50: > 500 µg/mL
Salmonella typhimurium [25]
  fold change (FC): 2.31
